Reference: ChEMBL document CHEMBL1764975, “A new DNA gyrase inhibitor subclass of the cyclothialidine family based on a bicyclic dilactam-lactone scaffold. Synthesis and antibacterial properties” (J Med Chem, 2011)
Converted amounts (≈) assume the structure as drawn.

Tested on: Staphylococcus aureus
Assay: Antimicrobial activity against Staphylococcus aureus Smith infected in iv dosed septicaemia Swiss albino mouse model after 4 days
Type: functional
Conditions: 96 h
Outline: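 Septicaemia model in mice infected with S. aureus Smith, compound given iv. In experiments with 0-1 survivors among 5-10 control mice, ED₅₀ (mg/kg) taken as lowest dose giving 3-5 survivors out of 5 infected mice.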

| SMILES | ED50 [mg/kg] |
| --- | --- |
| COc1cc(O)c2c(c1C)C(=O)O[C@H](CO)CCC/C(S)=N/[C@H](c1nc(C)no1)CSC2 | 12.5 |
| COc1cc(O)c2c(c1Br)C(=O)OCC(=O)NCC(=O)N[C@H](c1nc(C)no1)CSC2 | 3 |
| COc1cc(O)c2c(c1C)C(=O)OCCCCC(=O)N[C@H](c1nc(C)no1)CSC2 | > 25 |
| COc1cc(O)c2c(c1C)C(=O)OCCCCC(=S)N[C@H](c1nc(CN)no1)CSC2.Cl | 8.5 |

Tested on: Staphylococcus aureus
Assay: Plasma shift, ratio of MIC for Staphylococcus aureus Smith in presence of mouse plasma to MIC for Staphylococcus aureus Smith in absence of mouse plasma
Type: functional
Conditions: not given
Outline: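 Agar dilution MICs against S. aureus Smith were run on BHI agar mixed 1:1 with mouse plasma and on plain BHI agar. The plasma shift is the MIC with plasma divided by the MIC on BHI agar alone.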

| SMILES | Ratio |
| --- | --- |
| COc1cc(O)c2c(c1Br)C(=O)OCC(=O)NCC(=O)N[C@H](c1nc(C)no1)CSC2 | 2 |
| COc1cc(O)c2c(c1C)C(=O)OCCCCC(=O)N[C@H](c1nc(C)no1)CSC2 | 2 |
| COc1cc(O)c2c(c1C)C(=O)OCCCCC(=S)N[C@H](c1nc(CN)no1)CSC2.Cl | 4 |

Tested on: Staphylococcus aureus
Assay: Antimicrobial activity against multidrug-resistant Staphylococcus aureus after 18 hrs by agar dilution method
Type: functional
Conditions: not given
Outline: (§1)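 Agar dilution on Mueller-Hinton agar, inoculum 10⁴ CFU/spot, against panels of multiresistant clinical strains (S. aureus 11, E. faecalis 16, E. faecium 23). MIC_50/90 in μg/mL taken as the minimum concentration inhibiting at least 50% or 90% of the strains tested.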

| SMILES | MIC50 [µg/mL] | MIC90 [µg/mL] |
| --- | --- | --- |
| COc1cc(O)c2c(c1C)C(=O)O[C@H](CO)CCC/C(S)=N/[C@H](c1nc(C)no1)CSC2 | 1 (≈ 2.08 µM) | 1 (≈ 2.08 µM) |
| COc1cc(O)c2c(c1Br)C(=O)OCC(=O)NCC(=O)N[C@H](c1nc(C)no1)CSC2 | 4 (≈ 7.76 µM) | 4 (≈ 7.76 µM) |

Tested on: Staphylococcus aureus
Assay: (§2) Antimicrobial activity against Staphylococcus aureus Smith after 18 hrs by agar dilution method
Type: functional
Conditions: not given
Outline: (§3)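 Agar dilution on Mueller-Hinton medium, inoculum 10⁴ CFU/spot; MIC is the minimum inhibitory concentration against the named strain.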

| SMILES | MIC [µg/mL] |
| --- | --- |
| COc1cc(O)c2c(c1Br)C(=O)OCC(=O)NCC(=O)N[C@H](c1nc(C)no1)CSC2 | 1 (≈ 1.94 µM) |
| COc1cc(O)c2c(c1C)C(=O)OCCCCC(=O)N[C@H](c1nc(C)no1)CSC2 | 0.25 (≈ 0.574 µM) |
| COc1cc(O)c2c(c1C)C(=O)OCCCCC(=S)N[C@H](c1nc(CN)no1)CSC2.Cl | 0.25 |

Tested on: Staphylococcus epidermidis
Assay: Antimicrobial activity against Staphylococcus epidermidis 16/2 after 18 hrs by agar dilution method
Type: functional
Conditions: 16/2, 18 h
Outline: as §3

| SMILES | MIC [µg/mL] |
| --- | --- |
| COc1cc(O)c2c(c1Br)C(=O)OCC(=O)NCC(=O)N[C@H](c1nc(C)no1)CSC2 | < 0.12 |
| COc1cc(O)c2c(c1C)C(=O)OCCCCC(=O)N[C@H](c1nc(C)no1)CSC2 | 0.12 (≈ 0.276 µM) |
| COc1cc(O)c2c(c1C)C(=O)OCCCCC(=S)N[C@H](c1nc(CN)no1)CSC2.Cl | < 0.12 |

Tested on: Moraxella catarrhalis
Assay: Antimicrobial activity against multidrug-resistant Moraxella catarrhalis after 18 hrs by agar dilution method
Type: functional
Conditions: not given
Outline: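 Agar dilution on Mueller-Hinton agar supplemented with sheep blood (5% v/v), inoculum 10⁵ CFU/spot, against 20 multiresistant M. catarrhalis strains. MIC_50/90 in μg/mL taken as the minimum concentration inhibiting at least 50% or 90% of the strains.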

| SMILES | MIC50 [µg/mL] | MIC90 [µg/mL] |
| --- | --- | --- |
| COc1cc(O)c2c(c1C)C(=O)O[C@H](CO)CCC/C(S)=N/[C@H](c1nc(C)no1)CSC2 | 2 (≈ 4.15 µM) | 2 (≈ 4.15 µM) |
| COc1cc(O)c2c(c1Br)C(=O)OCC(=O)NCC(=O)N[C@H](c1nc(C)no1)CSC2 | 1 (≈ 1.94 µM) | 2 (≈ 3.88 µM) |

Tested on: Escherichia coli
Assay: Antimicrobial activity against Escherichia coli 25922 after 18 hrs by agar dilution method
Type: functional
Conditions: Escherichia coli, 25922, 18 h
Outline: as §3

| SMILES | MIC [µg/mL] |
| --- | --- |
| COc1cc(O)c2c(c1Br)C(=O)OCC(=O)NCC(=O)N[C@H](c1nc(C)no1)CSC2 | > 64 |
| COc1cc(O)c2c(c1C)C(=O)OCCCCC(=O)N[C@H](c1nc(C)no1)CSC2 | > 64 |
| COc1cc(O)c2c(c1C)C(=O)OCCCCC(=S)N[C@H](c1nc(CN)no1)CSC2.Cl | 64 |

Tested on: Enterococcus faecium
Assay: Antimicrobial activity against multidrug-resistant Enterococcus faecium after 18 hrs by agar dilution method
Type: functional
Conditions: not given
Outline: as §1

| SMILES | MIC50 [µg/mL] | MIC90 [µg/mL] |
| --- | --- | --- |
| COc1cc(O)c2c(c1C)C(=O)O[C@H](CO)CCC/C(S)=N/[C@H](c1nc(C)no1)CSC2 | 1 (≈ 2.08 µM) | 2 (≈ 4.15 µM) |
| COc1cc(O)c2c(c1Br)C(=O)OCC(=O)NCC(=O)N[C@H](c1nc(C)no1)CSC2 | 0.5 (≈ 0.97 µM) | 0.5 (≈ 0.97 µM) |

Tested on: Escherichia coli
Assay: Inhibition of Escherichia coli DNA gyrase A2B2 complex after 30 mins by supercoiling assay
Conditions: not given

| SMILES | MNEC [µg/mL] |
| --- | --- |
| COc1cc(O)c2c(c1C)C(=O)O[C@H](CO)CCC/C(S)=N/[C@H](c1nc(C)no1)CSC2 | 0.005 |
| COc1cc(O)c2c(c1Br)C(=O)OCC(=O)NCC(=O)N[C@H](c1nc(C)no1)CSC2 | 0.02 |
| COc1cc(O)c2c(c1C)C(=O)OCCCCC(=O)N[C@H](c1nc(C)no1)CSC2 | 0.01 |
| COc1cc(O)c2c(c1C)C(=O)OCCCCC(=S)N[C@H](c1nc(CN)no1)CSC2.Cl | 0.002 |

Tested on: Staphylococcus aureus
Assay: as §2
Type: functional
Conditions: not given
Outline: as §3

| SMILES | MIC [µg/mL] |
| --- | --- |
| COc1cc(O)c2c(c1C)C(=O)O[C@H](CO)CCC/C(S)=N/[C@H](c1nc(C)no1)CSC2 | 0.5 (≈ 1.04 µM) |
| COc1cc(O)c2c(c1Br)C(=O)OCC(=O)NCC(=O)N[C@H](c1nc(C)no1)CSC2 | 1 (≈ 1.94 µM) |
| COc1cc(O)c2c(c1C)C(=O)OCCCCC(=O)N[C@H](c1nc(C)no1)CSC2 | 0.25 (≈ 0.574 µM) |
| COc1cc(O)c2c(c1C)C(=O)OCCCCC(=S)N[C@H](c1nc(CN)no1)CSC2.Cl | 0.25 |

Tested on: Streptococcus pneumoniae
Assay: Antimicrobial activity against multidrug-resistant Streptococcus pneumoniae after 18 hrs by agar dilution method
Type: functional
Conditions: not given
Outline: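 Agar dilution on IsoSensitest agar supplemented with sheep blood (5% v/v), inoculum 10⁴ CFU/spot, against 21 multiresistant S. pneumoniae strains. MIC_50/90 in μg/mL taken as the minimum concentration inhibiting at least 50% or 90% of the strains.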

| SMILES | MIC50 [µg/mL] | MIC90 [µg/mL] |
| --- | --- | --- |
| COc1cc(O)c2c(c1C)C(=O)O[C@H](CO)CCC/C(S)=N/[C@H](c1nc(C)no1)CSC2 | 2 (≈ 4.15 µM) | 4 (≈ 8.31 µM) |
| COc1cc(O)c2c(c1Br)C(=O)OCC(=O)NCC(=O)N[C@H](c1nc(C)no1)CSC2 | 0.5 (≈ 0.97 µM) | 2 (≈ 3.88 µM) |

Tested on: Streptococcus pyogenes
Assay: Antimicrobial activity against Streptococcus pyogenes b15 after 18 hrs by agar dilution method
Type: functional
Conditions: b15, 18 h
Outline: as §3

| SMILES | MIC [µg/mL] |
| --- | --- |
| COc1cc(O)c2c(c1Br)C(=O)OCC(=O)NCC(=O)N[C@H](c1nc(C)no1)CSC2 | < 0.12 |
| COc1cc(O)c2c(c1C)C(=O)OCCCCC(=O)N[C@H](c1nc(C)no1)CSC2 | 1 (≈ 2.3 µM) |
| COc1cc(O)c2c(c1C)C(=O)OCCCCC(=S)N[C@H](c1nc(CN)no1)CSC2.Cl | 0.5 |

Tested on: Haemophilus influenzae
Assay: Antimicrobial activity against multidrug-resistant Haemophilus influenzae after 18 hrs by agar dilution method
Type: functional
Conditions: not given
Outline: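 Agar dilution on Haemophilus test medium, inoculum 10⁵ CFU/spot, against 21 multiresistant H. influenzae strains. MIC_50/90 in μg/mL taken as the minimum concentration inhibiting at least 50% or 90% of the strains.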

| SMILES | MIC50 [µg/mL] | MIC90 [µg/mL] |
| --- | --- | --- |
| COc1cc(O)c2c(c1C)C(=O)O[C@H](CO)CCC/C(S)=N/[C@H](c1nc(C)no1)CSC2 | 8 (≈ 16.6 µM) | 8 (≈ 16.6 µM) |
| COc1cc(O)c2c(c1Br)C(=O)OCC(=O)NCC(=O)N[C@H](c1nc(C)no1)CSC2 | 1 (≈ 1.94 µM) | 4 (≈ 7.76 µM) |

Tested on: Staphylococcus aureus
Assay: Antimicrobial activity against Staphylococcus aureus ATCC 25923 after 18 hrs by agar dilution method
Type: functional
Conditions: ATCC 25923, 18 h
Outline: as §3

| SMILES | MIC [µg/mL] |
| --- | --- |
| COc1cc(O)c2c(c1Br)C(=O)OCC(=O)NCC(=O)N[C@H](c1nc(C)no1)CSC2 | 4 (≈ 7.76 µM) |
| COc1cc(O)c2c(c1C)C(=O)OCCCCC(=O)N[C@H](c1nc(C)no1)CSC2 | 0.5 (≈ 1.15 µM) |
| COc1cc(O)c2c(c1C)C(=O)OCCCCC(=S)N[C@H](c1nc(CN)no1)CSC2.Cl | 0.5 |

Tested on: not listed separately
Assay: Octanol-water partition coefficient, log D of the compound at pH 7.4 by shake-flask method
Type: physicochemical
Conditions: not given
Outline: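 Octanol/water partition measured by shake-flask at pH 7.4.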

| SMILES | logD |
| --- | --- |
| COc1cc(O)c2c(c1Br)C(=O)OCC(=O)NCC(=O)N[C@H](c1nc(C)no1)CSC2 | 1.4 |
| COc1cc(O)c2c(c1C)C(=O)OCCCCC(=O)N[C@H](c1nc(C)no1)CSC2 | 1.99 |
| COc1cc(O)c2c(c1C)C(=O)OCCCCC(=S)N[C@H](c1nc(CN)no1)CSC2.Cl | 1.85 |

Tested on: Enterococcus faecalis
Assay: Antimicrobial activity against multidrug-resistant Enterococcus faecalis after 18 hrs by agar dilution method
Type: functional
Conditions: not given
Outline: as §1

| SMILES | MIC50 [µg/mL] | MIC90 [µg/mL] |
| --- | --- | --- |
| COc1cc(O)c2c(c1C)C(=O)O[C@H](CO)CCC/C(S)=N/[C@H](c1nc(C)no1)CSC2 | 1 (≈ 2.08 µM) | 1 (≈ 2.08 µM) |
| COc1cc(O)c2c(c1Br)C(=O)OCC(=O)NCC(=O)N[C@H](c1nc(C)no1)CSC2 | 0.25 (≈ 0.485 µM) | 0.5 (≈ 0.97 µM) |

Tested on: Enterococcus faecalis
Assay: Antimicrobial activity against Enterococcus faecalis 6 after 18 hrs by agar dilution method
Conditions: Enterococcus faecalis, 6, 18 h

| SMILES | MIC [µg/mL] |
| --- | --- |
| COc1cc(O)c2c(c1Br)C(=O)OCC(=O)NCC(=O)N[C@H](c1nc(C)no1)CSC2 | 0.5 (≈ 0.97 µM) |
| COc1cc(O)c2c(c1C)C(=O)OCCCCC(=O)N[C@H](c1nc(C)no1)CSC2 | 0.5 (≈ 1.15 µM) |
| COc1cc(O)c2c(c1C)C(=O)OCCCCC(=S)N[C@H](c1nc(CN)no1)CSC2.Cl | 0.5 |

Tested on: Stenotrophomonas maltophilia
Assay: Antimicrobial activity against Xanthomonas maltophilia IAC 739 after 18 hrs by agar dilution method
Type: functional
Conditions: IAC 739, 18 h
Outline: as §3

| SMILES | MIC [µg/mL] |
| --- | --- |
| COc1cc(O)c2c(c1Br)C(=O)OCC(=O)NCC(=O)N[C@H](c1nc(C)no1)CSC2 | > 64 |
| COc1cc(O)c2c(c1C)C(=O)OCCCCC(=O)N[C@H](c1nc(C)no1)CSC2 | 4 (≈ 9.18 µM) |
| COc1cc(O)c2c(c1C)C(=O)OCCCCC(=S)N[C@H](c1nc(CN)no1)CSC2.Cl | 4 |
